Data from article PMC4678411 (Journal of Medicinal Chemistry, 2015).
≈ marks a conversion by molar mass, not a printed value.

Columns and labels:
[1] = clinical trials, patients; cited from earlier work
[2] = Aqueous solubility determination; format: physicochemical; details: pH 7.4
How it was run: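 About 5 mg excess solid in Tris buffer pH 7.4, in triplicate. Sonicated, vortexed, then shaken at 100 shakes/min at 25 °C for 24 h. Solid removed by centrifugation and filtration; filtrate diluted. Quantified by HPLC on a C18 column with photodiode-array detection, using an acetonitrile (10–70%)/10 mM sodium phosphate pH 7 gradient over 20 min.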

[3] = test system: A2780 human ovarian cancer cell line; assay: Efficacy study in a mouse model of human ovarian cancer; format: in vivo, female athymic nude mice
How it was run: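 A2780 cells (RPMI 1640/10% FBS, mycoplasma-negative) implanted s.c. at 2.5 × 10^6 in 50% Matrigel into female athymic nude mice aged 7–9 weeks. Randomized at mean 188 mm3, 10 per group. Daily IP or oral-gavage doses of 0.1–1.2 mg/kg in USP saline for 30 days. Controls were vehicle and carboplatin 60 mg/kg twice weekly. Tumor volume (L × W²/2), survival and clinical signs tracked.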

[4] = test system: alkaline phosphatase from bovine intestinal mucosa; details: no enzyme; cited from earlier work
[5] = Chemical hydrolysis stability study at 40-70 °C with Arrhenius extrapolation; format: physicochemical; details: for extrapolated pseudo-first-order rate constant (kobsd) for hydrolysis: extrapolated from Arrhenius plot; for pseudo-first-order rate constant (kobsd) of hydrolysis: pH 7.4; for half-life: pH 7.4, calculated half-life (t1/2) of hydrolysis
How it was run: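 Test compound dissolved in Sodium Chloride Injection USP at 20.0 mg/100 mL ("high") or 3.00 mg/100 mL ("low"). Flame-sealed in sterilized ampules and held at 70, 60, 50 or 40 °C, sampled at intervals over hours (70, 60 °C) or days (50, 40 °C). Analysed by HPLC. Ea came from an Arrhenius plot, which was extrapolated to give kobsd, t1/2 and t90 at 25 and 4 °C.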

[6] = test system: HT-29 human colon adenocarcinoma cell line; assay: Efficacy study in a mouse model of human colon adenocarcinoma; format: in vivo, female athymic nude mice; details: for test-article related deaths: 0.9 mg/kg IP, ten mice
How it was run: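 Female athymic nude mice aged 7–9 weeks, acclimated ≥7 days. Implanted s.c. in the right flank with 1.74 × 10^6 mycoplasma-negative HT-29 cells in 50% Matrigel/medium. Randomized at mean 110 mm3, 10 per group. Dosed IP in USP saline (0.2 mL) by group-mean body weight, daily or intermittently, for 28 days. Caliper volume (L × W²/2) measured ≥twice weekly, plus necropsy tumor weight, survival, body weight and clinical signs.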

## CC(C)[C@]12O[C@H]1[C@@H]1O[C@]13[C@]1(O[C@H]1C[C@H]1C4=C(CC[C@@]13C)C(=O)OC4)[C@@H]2OC(=O)CCC(=O)O [omtriptolide, triptolide succinate]
[1]
  cleavage of the prodrug moiety: slow and incomplete

## CC(C)[C@]12O[C@H]1[C@@H]1O[C@]13[C@]1(O[C@H]1C[C@H]1C4=C(CC[C@@]13C)C(=O)OC4)[C@@H]2O [triptolide, Triptolide, reference compound]
[2]; Tris buffer
  solubility at 24 h: 17 µg/mL (≈ 47.2 µM)

## CC(C)[C@]12O[C@H]1[C@@H]1O[C@]13[C@]1(O[C@H]1C[C@H]1C4=C(CC[C@@]13C)C(=O)OC4)[C@@H]2OCOP(=O)([O-])[O-].[Na+].[Na+] [Compound 4, Sodium (((5bS,6aS,7aR,8R,8aS,9aS,9bS,10aS,10bS)-8a-Isopropyl-10b-methyl-3-oxo-1,2,3,5,5b,6,6a,8,8a,9a,9b,10b-dodecahydrotris(oxireno)[2′,3′:4b,5;2″,3″:6,7;2‴,3‴:8a,9]phenanthro[1,2-c]furan-8-yl)oxy)methyl Phosphate]
[3]; intraperitoneal injection, daily doses of 0.6 or 0.9 mg/kg (data not shown)
  efficacy and tolerability: effective and well tolerated
[3]; oral gavage, daily doses of 0.6 or 0.9 mg/kg, slightly higher rates of morbidity and mortality
  efficacy: effective
[4]
  stability in a similar assay in the absence of alkaline phosphatase: stable for 1 h
[2]
  solubility enhancement by prodrug formation versus triptolide: 3600 times
[5]; 4 °C
  extrapolated pseudo-first-order rate constant (kobsd) for hydrolysis: 6.5 × 10^–6 h^–1
  half-life: 4460 days
[5]; 25 °C
  extrapolated pseudo-first-order rate constant (kobsd) for hydrolysis: 8.6 × 10^–5 h^–1
  half-life: 336 days
[5]; 40 °C
  pseudo-first-order rate constant (kobsd) of hydrolysis: 0.000494 h^–1
[5]; 50 °C
  pseudo-first-order rate constant (kobsd) of hydrolysis: 0.001052 h^–1
[5]; 60 °C
  pseudo-first-order rate constant (kobsd) of hydrolysis: 0.002482 h^–1
[5]; 70 °C
  pseudo-first-order rate constant (kobsd) of hydrolysis: 0.008659 h^–1
[5]; from Arrhenius plot, pH 7.4, 40-70 °C
  activation energy (Ea) of hydrolysis: 15.2 kcal/mol
[6]; 0.9 mg/kg IP daily for 2 weeks followed by 3×/week
  mice that survived until the end of the study: 9/10
[6]; 0.9 mg/kg IP daily for 4 weeks
  mice that survived until the end of the study: 7/10
[6]; 0.9 mg/kg IP daily for 4 weeks or daily for 2 weeks followed by 3×/week
  tumor status of all mice surviving until the end of the study: tumor free
[6]; 0.9 mg/kg IP less frequently than daily or with a break from daily dosing
  effect on xenograft tumors, intermittent regimens: effective
[6]; QD for 2 weeks group
  test-article related deaths: 1
[6]; QD for 2 weeks then 3×/week group
  test-article related deaths: 1
[6]; QD for 4 weeks group
  test-article related deaths: 3
[6]; IP, 0.1-0.9 mg/kg, all regimens
  tolerability: generally well tolerated
[6]; administered daily IP, dose levels from 0.3 to 0.9 mg/kg, 28 days
  effect on xenograft tumors: effective in reducing or eliminating xenograft tumors
